In brackets after ≈: the same amount, converted by molar mass. Activity calls are given as the source filed them. The calls are words filed in the database; no cut-off is given here.
Columns and labels:
Enterovirus C [1] = test: Maximal non-toxic dose (MNTD) that shows antiviral activity.; assay type: functional
Summary of the method: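 End-point titration. Poliovirus type 1 Brunhilde was run in Vero cells at 37 °C with a 3-day read. Rhinovirus 15 was run in human skin fibroblasts at 33 °C with a 7-day read. Monolayers got serial 10-fold virus dilutions and adsorbed 1 h at 37 °C, then serial 2-fold compound dilutions (DMSO stock in maintenance medium). CPE was read by light microscopy. RF = control titer (TCD50/mL) / titer at maximal nontoxic dose.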

Enterovirus C [2] = test: The ratio of the poliovirus viral titer of the virus control (reduction factor) to the viral titer in the presence of the maximal non-toxic dose (RF MNTD); assay type: functional
Summary of the method: (§1)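 Poliovirus type 1 Brunhilde 1A/S3 in Vero monolayers. Serial 10-fold virus dilutions adsorbed 1 h at 37 °C, then serial 2-fold compound dilutions were added. Incubated at 37 °C and scored for CPE by light microscopy, with a 3-day readout. Titer reduction is control/treated TCD50/mL. ED99 is the minimum concentration inhibiting 99% of virus. Virus, cell and compound controls were included.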

Enterovirus C [3] = test: Minimum drug concentration at which 99% of the polio virus is inhibited; NA= not active; assay type: functional, organism-based; summary of the method: as §1
[4] = Cytotoxic dose at which 50% growth of normal cells is inhibited; assay type: cell-based; conditions: chlorocebus sabaeus, Vero cells; read-out: CyD50
Summary of the method: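 Cell-growth cytotoxicity in Vero cells or human skin fibroblasts. Serial 2-fold dilutions in M-199 with 6% newborn calf serum were added in quadruplicate to 10⁶ cells and held 6 days at 37 °C. Cells were trypsinized, counted and reseeded with compound, repeated five times. Generation time was calculated per concentration. CyD50 = lowest concentration at least doubling generation time versus untreated cells.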

Human rhinovirus sp. [5] = test: Minimum drug concentration at which 99% of the rhino virus is inhibited.; assay type: functional
Summary of the method: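 End-point titration with rhinovirus type 15 on human skin fibroblast monolayers. Cells were infected with serial 10-fold virus dilutions and allowed 1 h adsorption at 37 °C. Serial 2-fold compound dilutions were then added and plates incubated at 33 °C. CPE was read daily by light microscopy for at least 1 week, titres as TCD50/mL. ED99 = minimum concentration inhibiting 99% of virus.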

Enterovirus C [6] = test: Minimum drug concentration at which 99% of the polio virus is inhibited; assay type: functional; summary of the method: as §1
[7] = Therapeutic Index measured as the ratio of CyD50 (rhino) / ED99 (rhino) values.; conditions: read-out: Therapeutic index 99
Summary of the method: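 TI99 = CyD50/ED99 for rhinovirus 15. ED99 came from end-point titration in human skin fibroblasts at 33 °C over 7 days. CyD50 came from fibroblast growth: 10⁶ cells were given serial 2-fold compound dilutions in quadruplicate for 6 days at 37 °C, then counted and reseeded, repeated five times. Generation time was calculated per concentration.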

[8] = Therapeutic Index measured as the ratio of CyD50(polio) / ED99(polio) values; assay type: organism-based; conditions: enterovirus c; read-out: Therapeutic index 99
Summary of the method: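 TI99 = CyD50/ED99 for poliovirus. ED99 came from end-point titration in Vero cells at 37 °C over 3 days. CyD50 came from Vero cell growth: 10⁶ cells were given serial 2-fold compound dilutions in quadruplicate for 6 days at 37 °C, then trypsinized, counted and reseeded, repeated five times. Generation time was calculated per concentration.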

Human rhinovirus sp. [9] = test: Cytotoxic dose at which 50% growth of normal cells is inhibited against rhino virus infection.; assay type: functional
Summary of the method: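 Human skin fibroblasts, 10⁶ cells per flask, given serial 2-fold dilutions in quadruplicate in M-199 with 6% newborn calf serum and held 6 days at 37 °C. Cells were trypsinized, counted in a chamber and reseeded with compound over five repeat cycles. CyD50 = lowest concentration at least doubling cell generation time relative to untreated control.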

Enterovirus C [10] = test: Minimal dose which produces titer reduction at 10 ug/mL (mD RF10e3); assay type: functional

Structure (SMILES) | Max non-toxic dose (Enterovirus C [1]) [µg/mL] | Reduction factor (Enterovirus C [2]) | ED99 (Enterovirus C [3]) | CC50 [4] [µg/mL] | ED99 (Human rhinovirus sp. [5]) [µg/mL] | ED99 (Enterovirus C [6]) [µg/mL] | selectivity ratio [7] | selectivity ratio [8] | CyD50 (Human rhinovirus sp. [9]) [µg/mL] | Minimal dose (Enterovirus C [10]) [µg/mL]
COc1ccc(-c2oc3cc(Cl)ccc3c(=O)c2OC)cc1 | 100 | 1 | inactive | > 200 | – | – | – | – | – | –
COc1c(-c2ccc(O)cc2)oc2cc(Cl)ccc2c1=O | 100 | 10000 | – | 100 (≈ 330 µM) | 25 | 7 | 4 | 14.3 | 100 | 20
COc1c(-c2ccc(O)cc2)oc2ccc(Cl)cc2c1=O | 100 | – | – | 100 (≈ 330 µM) | <1000 | 6 | – | 16.7 | 100 | 1.5
COc1c(-c2ccc(O)cc2)oc2cc(O)ccc2c1=O | 5 | – | – | 15 (≈ 52.8 µM) | 25 | 1 | 1 | 15 | 25 | 4
COc1ccc(-c2oc3ccc(Cl)cc3c(=O)c2OC)cc1 | 25 | 1 | inactive | 20 (≈ 63.1 µM) | – | – | – | – | – | –
COc1cc(O)c2c(=O)c(OC)c(-c3ccc(O)cc3)oc2c1 [KUMATAKENIN] | 100 | 1000000 | – | 100 (≈ 318 µM) | 2.5 | 0.3 | 40 | 333 | 100 | 0.3
COc1cc(O)c2c(=O)c(OC)c(-c3ccc(O)cc3)oc2c1OC | 25 | 1000000 | – | > 100 | 0.5 | 0.25 | > 200 | 400 | >100 | 0.3
COc1c(-c2ccc(O)cc2)oc2ccccc2c1=O | 15 | 100000 | – | 10 (≈ 37.3 µM) | – | 6 | – | 1.7 | – | 6
COc1ccc2c(=O)c(OC)c(-c3ccc(O)cc3)oc2c1 | 50 | – | – | > 50 | 10 | 2.5 | > 5 | > 20 | >50 | 2.5
Cc1ccc2c(=O)c(Cl)c(-c3ccc(O)cc3)oc2c1 | – | – | – | 50 (≈ 174 µM) | 20 | – | – | – | 50 | –
COc1c(-c2ccc(O)c(O)c2)oc2c(OC)c(O)cc(O)c2c1=O | 20 | 1000000 | – | 10 (≈ 28.9 µM) | – | 1.5 | – | 6.6 | – | 2
COc1c(-c2ccc(O)cc2)oc2cccc(OC)c2c1=O | 10 | – | – | 150 (≈ 503 µM) | 15 | 10 | 10 | 15 | 150 | 5
COc1ccc(-c2oc3ccc(OC)cc3c(=O)c2OC)cc1 | 50 | – | – | 100 (≈ 320 µM) | 50 | – | – | 2 | 100 | –
COc1c(-c2ccc(O)cc2)oc2cc(O)cc(C)c2c1=O | 10 | 100000 | – | 15 (≈ 50.3 µM) | 1 | 0.1 | 15 | 150 | 15 | 0.05
COc1cc(O)c2c(=O)c(OC)c(-c3ccc(O)c(OC)c3)oc2c1 [PACHYPODOL] | 20 | 1000000 | – | 25 (≈ 72.6 µM) | – | 2.5 | – | 10 | – | 0.5
COc1cc(O)c2c(=O)c(OC)c(-c3ccc(O)c(O)c3)oc2c1OC | 10 | 100000 | – | > 5 | 2 | 0.2 | 10 | 25 | 20 | 0.5
COc1c(-c2ccc(O)cc2)oc2ccc(O)cc2c1=O | 10 | – | – | 3 (≈ 10.6 µM) | 10 | 2 | 1.5 | 1.5 | 15 | 5
COc1c(-c2ccc(O)c(O)c2)oc2cc(O)cc(O)c2c1=O [3-O-METHYLQUERCETIN] | 20 | 1000000 | – | 5 (≈ 15.8 µM) | – | 0.3 | – | 16.7 | – | 0.5
COc1c(-c2ccc(O)cc2)oc2cc(I)ccc2c1=O | 10 | 10000 | – | 20 (≈ 50.7 µM) | <1000 | 4 | – | 5 | 20 | 10
COc1c(-c2ccc(O)cc2)oc2ccc(C)cc2c1=O | 12 | – | – | 75 (≈ 266 µM) | <1000 | 5 | – | 15 | 75 | –
COc1c(-c2ccc(O)cc2)oc2cc(C)ccc2c1=O | 25 | – | – | 25 (≈ 88.6 µM) | 25 | 2 | 1 | 12.5 | 25 | 4
COc1cc2oc(-c3ccc(O)cc3)c(OC)c(=O)c2c(O)c1OC [PENDULETIN] | 100 | 1000000 | – | 100 (≈ 290 µM) | 10 | 0.2 | 1 | 500 | 10 | 0.1
COc1c(-c2ccc(O)cc2)oc2ccc(C(C)C)cc2c1=O | 5 | – | – | 10 (≈ 32.2 µM) | 10 | 5 | 1 | 2 | 10 | –
COc1cc(OC)c2c(=O)c(OC)c(-c3ccc(O)cc3)oc2c1 | 100 | 100000 | – | 100 (≈ 305 µM) | 20 | 10 | 5 | 10 | 100 | 5
Cc1ccc2c(=O)c(C)c(-c3ccc(O)cc3)oc2c1 | – | – | – | 100 (≈ 376 µM) | 25 | – | – | – | 100 | –
COc1cc(O)c2c(=O)c(OC)c(-c3ccc(O)c(O)c3)oc2c1 | 10 | 1000000 | – | 10 (≈ 30.3 µM) | – | 0.3 | – | 33.3 | – | 0.5
COc1c(-c2ccc(O)cc2)oc2c(OC)cccc2c1=O | 50 | 1000000 | – | 25 (≈ 83.8 µM) | – | 20 | – | 1.25 | – | 2.5
COc1c(-c2ccc(O)cc2)oc2cccc(O)c2c1=O | 5 | 10000 | – | 25 (≈ 87.9 µM) | 1 | 0.5 | 5 | 50 | 5 | 1.5

Reference: ChEMBL document CHEMBL1125251, “4'-Hydroxy-3-methoxyflavones with potent antipicornavirus activity” (J Med Chem, 1991)
